The test system of series [1] is CYP2D6. Conditions: humans; ref O'Mathuna et al. [2008]; cited from earlier work.
The subject of series [2] is CYP2D6. The note with it: CYP2D6 with MDMA in human liver microsomes; ref Heydari et al. [2004]; cited from earlier work. (In general: Liver microsomes are vesicles of endoplasmic reticulum, rich in cytochrome P450 enzymes.)
For series [3], the target named is CYP2C9 (Homo sapiens, UniProt P11712). The series is classed as biochemical. Conditions: human liver microsomes, pH 7.4, probe diclofenac (100 μmol/L), diclofenac hydroxylation.
The conditions of series [4]: humans, sesamin supplement 50 mg/day for 28 days; ref Tomimori et al. [2013]; cited from earlier work.
Series [5] in a line: Pharmacokinetics of diclofenac in rats after 3 days administration of sesamin. The series is classed as in vivo, rat. Conditions: for AUC(0-t) / Cmax / Tmax / half-life: rat, plasma, po, 10 mg/kg; for AUC(0-t): AUC0–24 h; for AUC(0-t) / Cmax / Tmax: diclofenac 10 mg/kg bw intragastric; for half-life: t1/2, diclofenac 10 mg/kg bw intragastric.
The subject of series [6] is CYP2C9. The note with it: cited from earlier work.
Another series deals with rat CYP2C. The series is classed as in vivo. The note with it: rats, sesamin 0, 10, 100 mg/kg bw for 7 days. A digest of the protocol:
(§1)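 Male Sprague–Dawley rats were acclimated for 7 days before dosing. Liver microsomes: liver rinsed in ice-cold saline, homogenized in four volumes of ice-cold 1.15% KCl, spun at 10,000g for 20 min, then the supernatant at 100,000g for 60 min. The pellet was resuspended in 20 mmol/L phosphate buffer (pH 7.4) with 1.15% KCl. Protein was measured by bicinchoninate assay.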

For series [7] the following is noted: assumed; ref Moazzami et al. [2007]; cited from earlier work.
Series [8] deals with rat CYP2C (rat liver microsomes). The series is classed as biochemical. A digest of the protocol: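 Rat liver microsomes (0.5 mg protein/mL) with 1 mmol/L NADPH in 100 mmol/L phosphate (pH 7.4), 37°C. Test compound in DMSO (20 μmol/L final) versus DMSO reference. Difference spectra (400–500 nm) were taken at 0–120 min, tracking A459 minus A500. Parent and catechol metabolites were quantified in parallel by HPLC of methanol-quenched aliquots taken at the same times. Mean ± SD, at least duplicates.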

The nature of series [9]: Plasma concentration of sesamin in rats. The series is classed as in vivo. Conditions: rat, po, 100 mg/kg. A digest of the protocol:
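Test compound in corn oil was given intragastrically by feeding needle. The organic phase was dried and the residue taken up in 100 μL acetonitrile. HPLC: methanol/0.05% TFA gradient, fluorescence ex 298/em 325 nm; mean ± SD, n = 12.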

The format of series [10] is in vivo, rat. The note with it: rats.
Series [11] deals with CYP2C-mediated diclofenac hydroxylation activity. The series is classed as in vivo, rat. Conditions: rats, sesamin 0, 10, 100 mg/kg bw for 7 days. In a few lines:
as §1

Series [12] in a line: Estimation of the maximum inlet concentration to the liver. The note with it: for absorption rate constant: assumed, roughly estimated from the data by Tomimori et al. [2013]; for maximum inlet concentration to the liver: humans, following the 50 mg oral dose, eqn. 1. The arrangement: species or system human.
A short description of series [13]: Hepatic sesamin concentration in rats. The series is classed as in vivo. The note with it: rat, liver, oral, 100 mg/kg.
Another series addresses T1, recombinant rat CYP2C11 (Rattus norvegicus, UniProt P08683).
T1 sequence (P08683 1-500): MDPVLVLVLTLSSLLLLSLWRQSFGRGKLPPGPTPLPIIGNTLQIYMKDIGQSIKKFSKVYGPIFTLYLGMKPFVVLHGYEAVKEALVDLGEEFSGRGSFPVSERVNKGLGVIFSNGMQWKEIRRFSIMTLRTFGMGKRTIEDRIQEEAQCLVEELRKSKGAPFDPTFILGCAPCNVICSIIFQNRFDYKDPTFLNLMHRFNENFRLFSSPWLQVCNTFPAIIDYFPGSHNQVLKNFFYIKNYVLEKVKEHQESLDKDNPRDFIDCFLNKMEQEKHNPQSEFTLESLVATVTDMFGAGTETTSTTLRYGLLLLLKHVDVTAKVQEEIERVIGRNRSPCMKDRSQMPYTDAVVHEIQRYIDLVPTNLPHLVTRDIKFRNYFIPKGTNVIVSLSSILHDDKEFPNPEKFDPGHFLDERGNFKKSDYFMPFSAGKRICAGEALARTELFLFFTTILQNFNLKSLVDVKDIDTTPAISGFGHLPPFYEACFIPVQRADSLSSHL
The series is described as follows: Sesamin-induced difference spectrum of recombinant rat CYP2C11. The series is classed as biochemical. Conditions: recombinant rat CYP2C11, NADPH, 20 μmol/L sesamin. A digest of the protocol:
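Recombinant rat CYP2C11 from baculovirus-infected insect cells (50 pmol/mL) with 1 mmol/L NADPH in 100 mmol/L phosphate (pH 7.4) at 37°C. Test compound in DMSO (20 μmol/L final) went into the sample cuvette and an equal volume of DMSO into the reference. Difference spectra were recorded over 400–500 nm after 7 and 60 min incubation.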

The target in series [14] is T2, CYP2C in rat liver microsomes (CYP2C11) (Rattus norvegicus, UniProt P08683).
T2 sequence (P08683 1-500): T1 sequence (P08683 1-500)
The series is classed as biochemical.

The mark [15] stands for this setting: after sesamin 10 mg/kg bw for 3 days.
Setting [16] is: after sesamin 100 mg/kg bw for 3 days.
The mark [17] stands for this setting: control (0 mg/kg bw sesamin for 3 days).

A word on the kinact: it is the rate constant of inactivation at saturating inhibitor. A word on the Cmax: it is the highest concentration seen after dosing. What is called Tmax is the time at which the peak concentration occurs. Broadly, the AUC(0-t) is exposure summed from dosing to a finite time, without extrapolation to infinity. As usually defined, the half-life is the time in which the quantity being followed falls by half. A higher half-life goes with slow decline.

SMILES strings stand for the structures. Values joined by “and” are separate entries in the source; they are usually repeats but may differ in a detail not shown here. Equal values may be shown once. “Also recorded” adds a separate entry of the source. Read-outs that look alike come from different tables or passages of the source.

Chain of CYP2C9 (Homo sapiens, UniProt P11712) (P11712 whole entry): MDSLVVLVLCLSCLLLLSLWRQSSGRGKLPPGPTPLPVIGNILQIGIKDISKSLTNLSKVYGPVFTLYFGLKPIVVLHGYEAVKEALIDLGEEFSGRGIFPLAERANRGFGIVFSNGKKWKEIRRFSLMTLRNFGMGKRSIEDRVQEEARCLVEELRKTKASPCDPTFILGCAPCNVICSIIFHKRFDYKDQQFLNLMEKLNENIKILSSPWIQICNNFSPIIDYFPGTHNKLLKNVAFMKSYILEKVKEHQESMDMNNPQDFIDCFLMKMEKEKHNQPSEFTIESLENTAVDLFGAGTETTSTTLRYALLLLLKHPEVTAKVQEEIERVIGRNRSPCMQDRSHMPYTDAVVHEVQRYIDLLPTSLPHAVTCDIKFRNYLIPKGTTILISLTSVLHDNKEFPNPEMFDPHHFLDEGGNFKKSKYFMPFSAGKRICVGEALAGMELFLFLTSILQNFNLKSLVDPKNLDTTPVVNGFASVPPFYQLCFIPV

As for `CNC(C)Cc1ccc2c(c1)OCO2` (centres unmarked) [MDMA, 3,4-Methylenedioxymethamphetamine], in the series on CYP2D6 [1], the “increase of dextromethorphan AUC0-8 h when administered with MDMA” value is on record as “approximately 10 fold”, the “increase of dextromethorphan AUC after MDMA administration” value is reported as “approximately 10 fold” and the “increase of dextromethorphan Cmax after MDMA administration” value is on record as “approximately 10 fold”. Moreover, the kinact with CYP2D6 [2] was 0.12 to 0.26 min⁻¹.

As for `c1cc2c(cc1[C@H]1OC[C@H]3[C@@H]1CO[C@@H]3c1ccc3c(c1)OCO3)OCO2` [sesamin], on CYP2C9 [3], the inactivation rate constant (kinact) is 0.00217 s⁻¹ and the kinact/KI is 96.7 M⁻¹ s⁻¹. The “accumulation after repeated administration” value in [4] was “did not detect the accumulation; also recorded: no accumulation”. In addition, the “effect of sesamin on pharmacokinetic parameters of diclofenac (Cmax, Tmax, AUC)” value in [5] (sesamin 0, 10, 100 mg/kg bw for 3 days, then diclofenac 10 mg/kg bw) was “No significant differences”. Also, the kinact in the series on CYP2C9 [6] (CYP2C9 with sesamin in human liver microsomes, ref Yasuda et al. [2010]) is 0.13 min⁻¹. In the series with rat CYP2C, the “expression of CYP2C protein in liver microsomes” value is recorded as “no significant differences; also recorded: no remarkable change”. Also, the fraction absorbed in series [7] is 30%. Also, in series [8] (rat liver microsomes), the “half-life time of the MI complex of sesamin” value is 0.167 h and the “time to disappearance of the 459 nm peak after the termination of the metabolism” value is given as ≤ 30 min. Moreover, the “conversion of sesamin to SC-2 via SC-1” value in series [8] (rat liver microsomes 0.5 mg/mL, 20 μmol/L sesamin, at 60 min) was “almost all of sesamin was converted to SC-2 via SC-1”. Moreover, the “peak of sesamin-induced difference spectrum (MI complex)” value in [8] (rat liver microsomes, NADPH, 20 μmol/L sesamin, 37°C) stood at 459 nm. In series [9], the maximum concentration (Cmax) is 33 ng/mL and 94 nM; the time of peak concentration (Tmax) was 1.2 ± 0.6 h. In series [10] (sesamin 0, 10, 100 mg/kg bw and diclofenac 10 mg/kg bw simultaneously), the “effect of sesamin on the diclofenac pharmacokinetics” value is “no significant effects”. Further, the “diclofenac hydroxylation activity in liver microsomes” value in [11] is given as “no significant effects; also recorded: no significant differences; also recorded: no remarkable change”. Also, in series [12], the absorption rate constant was 0.5 h⁻¹ and the “maximum inlet concentration to the liver” value is on record as 130 nmol/L. In addition, the concentration at 1 h in series [13] is 390 ng/g and 1.1 µM. On recombinant rat CYP2C11, the “peak of sesamin-induced difference spectrum (MI complex)” value is listed as 459 nm. Further, the maximal inactivation rate constant (kinact) in [14] is 0.00132 s⁻¹. In series [14] (rat liver microsomes, sesamin 0-50 μmol/L, preincubation 0, 5, 10 min), the “inhibition of 4'- and 5-hydroxylation activities toward diclofenac” value was “time- and concentration-dependently inhibited”. The kinact/KI in series [14] (read-out: kinact/Ki app) was 48.3 M⁻¹ s⁻¹.

Take `c1cc2c(cc1[C@H]1OC[C@H]3[C@@H]1CO[C@@H]3c1ccc3c(c1)OCO3)OCO2` [episesamin]: the “accumulation after repeated administration” value in series [4] was “did not detect the accumulation; also recorded: no accumulation”. The “kinact/Ki value for recombinant human CYP2C9 relative to sesamin” value in the series on CYP2C9 [6] (recombinant human CYP2C9, ref previous studies of the authors) is “five times smaller”. Besides, the “kinact/Ki app for CYP2C9 relative to sesamin” value in the series on CYP2C9 [6] (ref Yasuda et al. [2012]) is “approximately one-fifth”. For the same compound, in series [12], the absorption rate constant was 1.5 h⁻¹ and the “maximum inlet concentration to the liver” value is recorded as 410 nmol/L.

In the case of `O=C(O)Cc1ccccc1Nc1c(Cl)cccc1Cl` [diclofenac], the exposure AUC(0-t) in [5] (setting [15]) was 4620 ng·h/mL; in series [5] (setting [16]), 6930 ng·h/mL; in [5] (setting [17]) it was 4880 ng·h/mL; in series [10] (rat, plasma, po, 10 mg/kg, AUC0–24 h, diclofenac 10 mg/kg bw intragastric, control (0 mg/kg bw sesamin at same time)) it was 5480 ng·h/mL. Further, the peak concentration (Cmax) in series [5] (setting [15]) was 1200 ± 500 ng/mL; in series [5] (setting [16]), 1300 ± 600 ng/mL; in series [5] (setting [17]) it was 1800 ± 800 ng/mL; in series [10] (rat, plasma, po, 10 mg/kg, Cmax, diclofenac 10 mg/kg bw intragastric, control (0 mg/kg bw sesamin at same time)), 2100 ± 1700 ng/mL. For the same compound, the Tmax was 7 min in [5] (setting [15]); 7.2 min in series [5] (setting [16]); 5.4 min in series [5] (setting [17]); 5.6 min in [10] (rat, plasma, po, 10 mg/kg, Tmax, diclofenac 10 mg/kg bw intragastric, control (0 mg/kg bw sesamin at same time)). In addition, the half-life in [5] (setting [15]) was 14.8 ± 9.3 h; in series [5] (setting [16]), 11.1 ± 6.8 h; in series [5] (setting [17]), 10.6 ± 2.9 h; in series [10] (rat, plasma, po, 10 mg/kg, t1/2, diclofenac 10 mg/kg bw intragastric, control (0 mg/kg bw sesamin at same time)) it was 9.8 ± 5.1 h.

The values are drawn from PMC4618645 (Pharmacology Research & Perspectives, 2015).
